FLuc act counter: affects firefly luciferase, flagging false hits in luciferase stimulation screens. activation factor at 10 µM. ATPlite luciferase biochemical, luminescence, 10 min; 0 = ATP-free wells, 1 = DMSO control. 200,000 tested, under 10 active. P08659;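 active means luciferase activation factor, scaled between plate controls, of at least 2 with compound at 10 µM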
Target sequence (P08659 whole entry, looked up): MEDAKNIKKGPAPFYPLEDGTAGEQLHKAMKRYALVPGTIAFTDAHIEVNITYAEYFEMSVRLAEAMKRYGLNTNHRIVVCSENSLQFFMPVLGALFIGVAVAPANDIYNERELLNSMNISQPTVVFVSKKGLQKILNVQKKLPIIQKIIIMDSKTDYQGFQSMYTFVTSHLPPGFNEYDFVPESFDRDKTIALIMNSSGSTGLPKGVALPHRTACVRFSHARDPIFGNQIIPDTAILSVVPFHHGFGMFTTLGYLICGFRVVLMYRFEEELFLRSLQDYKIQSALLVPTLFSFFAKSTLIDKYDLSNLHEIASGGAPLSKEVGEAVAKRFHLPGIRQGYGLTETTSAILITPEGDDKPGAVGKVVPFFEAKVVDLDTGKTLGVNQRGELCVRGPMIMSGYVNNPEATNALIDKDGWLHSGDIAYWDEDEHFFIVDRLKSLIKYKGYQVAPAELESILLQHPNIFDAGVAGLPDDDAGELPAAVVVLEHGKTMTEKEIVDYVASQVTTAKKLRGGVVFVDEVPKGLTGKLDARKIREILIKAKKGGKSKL
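Assay system: Luciferase/luciferin detection reagent, cell-free biochemical luciferase assay / Also added: ATP substrate / Schedule: 10 min at ambient temperature / Measured by: luminescence measurement of luciferase light output / Benchmarks: low control with PBS replacing ATP, high control enzyme plus ATP without compound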
NF-kB expr up: raises NF-kB expression in human neuronal cells. 1.6% of 190,000 active. fold change at 12.5 µM. NF-kB reporter expression; hits give high values; in the data active means fold change above about 3.3
APP 5'UTR act: activates APP 5'UTR luciferase reporter; activation, % at 2 µM; SH-SY5Y APP 5'UTR luciferase reporter, luminescence; zero percent = DMSO vehicle wells; 1% of 190,000 active;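 active means activation above a set limit, based on mean plus 3 SD of controls, cut at about 140% in these data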
FLuc inh counter: counter-screen for luciferase assay inhibitors: firefly luciferase inhibition; P08659; ATPLite firefly luciferase biochemical luminescence, 10 min; inhibition, % at 10 µM; 1.5% of 200,000 active;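 active means inhibition above about 50% when tested at 10 µM, limit read from the data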
STAT1 act: activators of IFN-gamma induced STAT1 signaling; NIH 3T3 STAT1-luciferase reporter, luminescence; 100% = IFN-gamma alone, no compound; activation (% of control), % at 5.5 µM; 2.6% of 200,000 active;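 active means activation above the screen-wide mean activation plus 3 SD, cut at about 130% in these data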;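 further: raw ratio to IFN-gamma control signal so 100% means no change and 0% no light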
STAT1 activ conf: STAT1 activation, confirmation assay | shares compounds with STAT1 act | NIH 3T3 STAT1-luciferase reporter, IFN-gamma potentiation, luminescence; 100% = IFN-gamma EC80 alone, no compound | activation (% of control), % at 5.7 µM | 97% of 1,200 active | AID 1262;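 active means activation above a set limit carried over from the earlier primary STAT1 screen, cut at about 140% in these data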;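 further: simple ratio to median IFN-gamma plus DMSO wells so 0% means no light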
NFkB act: activates NF-kappaB, counter-screen to STAT1 activators | activation (% of control), % at 5.7 µM | shares compounds with STAT1 act | 43% of 1,200 active | HEK293T NF-kB luciferase reporter, TNF-alpha stimulated, luminescence; 100% = TNF-alpha with vehicle only;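 active means activation above the mean of solvent-only control wells plus 3 SD, set per campaign, cut at about 130% in these data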;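 further: TNF-alpha given at a submaximal dose yielding about 80% of full reporter signal; values are well signal over median control so 100% means no change and 0% no light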
STAT3 act 2: activates human STAT3, counter-screen to STAT1 activators; shares compounds with STAT1 act; U3A cells STAT3-luciferase reporter, IL-6, luminescence; cells lack STAT1; 100 = IL-6 alone, no compound effect; activation (% of control), % at 5.7 µM; 46% of 1,200 active; AID 1316;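 active means activation above the solvent-only control well mean plus 3 SD, set per plate batch, cut at about 110% in these data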;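 further: 0% = no luminescence and 100% = median IL-6 plus DMSO wells; higher means more STAT3 reporter activation so hits are non-selective activators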
Active calls of the source: *. Rows were chosen to be rich in hits. Some 4.1% of all compounds tested hit in one or more screens of this group.

S=C(c1ccc(-c2ccc(Br)cc2)o1)N1CCCCC1 was read as FLuc act counter 0.4, NF-kB expr up 5.6*, APP 5'UTR act 159*, FLuc inh counter 59*, STAT1 act 170*, STAT1 activ conf 210*, NFkB act 145* and STAT3 act 2 114*.
Screening CCOc1ccc2nc(NC(=S)N(C)C)sc2c1 returned FLuc act counter 0.8, NF-kB expr up 12*, APP 5'UTR act 167*, FLuc inh counter 18, STAT1 act 183*, STAT1 activ conf 293*, NFkB act 134* and STAT3 act 2 103.
CCn1c(C)nc2cc(C(=O)NNC(=S)Nc3ccccc3)ccc21 was read as FLuc act counter 0.6, NF-kB expr up 1.9, APP 5'UTR act 185*, FLuc inh counter 39, STAT1 act 160*, STAT1 activ conf 228*, NFkB act 141* and STAT3 act 2 118*.
For CCn1c(SCC(=O)Nc2ccc(OC)cc2)nnc1-c1ccco1 the results were FLuc act counter 1, NF-kB expr up 0.97, APP 5'UTR act -11, FLuc inh counter -3 and STAT1 act 97.
Screening O=C(Nc1ncc(Cc2ccccc2Cl)s1)C1CCCO1 (stereo unspecified) returned FLuc act counter 0.9, NF-kB expr up 3.9*, APP 5'UTR act 70, FLuc inh counter 6, STAT1 act 151*, STAT1 activ conf 166*, NFkB act 134* and STAT3 act 2 149*.
`Cc1cccc(C)c1NC(=O)c1ccc(-c2ccc(Cl)cc2Cl)o1` gave FLuc act counter 1.1, NF-kB expr up 0.88, APP 5'UTR act 4, FLuc inh counter -8 and STAT1 act 85.
Screening CC(C)c1ccc(N=C2NN=C(c3cccs3)CS2)cc1 returned FLuc act counter 0.5, NF-kB expr up 1.1, APP 5'UTR act 169*, FLuc inh counter 50*, STAT1 act 153*, STAT1 activ conf 195*, NFkB act 126 and STAT3 act 2 111*.
`O=C(Nc1nnc(C23CC4CC(CC(C4)C2)C3)s1)c1ccco1` gave FLuc act counter 0.7, NF-kB expr up 0.94, APP 5'UTR act 87, FLuc inh counter 28, STAT1 act 152*, STAT1 activ conf 190*, NFkB act 131 and STAT3 act 2 120*.
`O=C(COC(=O)C1CC(=O)N(Cc2ccccc2)C1)Nc1ccc2c(c1)OCO2` (stereo unspecified) gave FLuc act counter 1.1, NF-kB expr up 1.1, APP 5'UTR act -53, FLuc inh counter -7 and STAT1 act 106.
For COc1ccc(Nc2ncnc3c2oc2ccccc23)cc1 the results were FLuc act counter 0.9, NF-kB expr up 3.4*, APP 5'UTR act 117, FLuc inh counter 8, STAT1 act 163*, STAT1 activ conf 204*, NFkB act 134* and STAT3 act 2 104.
`O=C(COc1cccnc1[N+](=O)[O-])N1CCc2ccccc21` gave FLuc act counter 1, NF-kB expr up 1.4, APP 5'UTR act 33, FLuc inh counter 1 and STAT1 act 105.
For COC(=O)C(C)N(c1ccc(OC)cc1)S(C)(=O)=O (stereo unspecified) the results were FLuc act counter 1, NF-kB expr up 1.3, APP 5'UTR act 10, FLuc inh counter -3 and STAT1 act 102.
`CC(C)(C)c1ccc(/C=C/C(=O)N2CCCCC2)cc1` gave FLuc act counter 0.7, NF-kB expr up 4.4*, APP 5'UTR act 110, FLuc inh counter 28, STAT1 act 169*, STAT1 activ conf 166*, NFkB act 149* and STAT3 act 2 128*.
Screening CCC(c1nnnn1C(C)(C)CC)N(CCN1CCOCC1)Cc1cc2cc(C)ccc2[nH]c1=O (stereo unspecified) returned FLuc act counter 1.1, NF-kB expr up 0.93, APP 5'UTR act -18, FLuc inh counter -8 and STAT1 act 98.
